Experimental data taken from ChEMBL document CHEMBL4622832, “Synthesis, biological evaluation and molecular modeling study of 2-amino-3,5-disubstituted-pyrazines as Aurora kinases inhibitors” (Bioorg Med Chem, 2020).
Calls of active or inactive are those of the source. No cut-off for these calls is given here.

Columns and labels:
[1] = test system: HeLa; test: Antiproliferative activity against human HeLa cells assessed as cell growth inhibition after 72 hrs by MTT assay; type: functional, cell-based
Procedure, shortened: (§1)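 Cells seeded at 5 × 10^3 cells/well in medium with 10% FBS for 24 h at 37 °C, 5% CO2. Compounds diluted in culture medium to various concentrations, 72 h exposure. MTT (5 mg/mL stock in serum-free medium) for 4 h, formazan dissolved in DMSO, absorbance at 490 nm. IC50 from log plot of percent of control versus concentration; triplicate.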

[2] = test system: HepG2; test: Antiproliferative activity against human HepG2 cells assessed as cell growth inhibition after 72 hrs by MTT assay; type: functional, cell-based; settings: HepG2, 72 h; procedure, shortened: as §1
[3] = test system: LoVo; test: Antiproliferative activity against human LoVo cells assessed as cell growth inhibition after 72 hrs by MTT assay; type: functional, cell-based; procedure, shortened: as §1
[4] = test system: U-87 MG; test: Antiproliferative activity against human U87 cells assessed as cell growth inhibition after 72 hrs by MTT assay; type: functional, cell-based, U-87MG ATCC; procedure, shortened: as §1
[5] = molecular target: T1, Aurora kinase B (Homo sapiens, UniProt Q96GD4); test: Inhibition of Aurora kinase B (unknown origin) incubated for 30 mins by Kinase Glo luminescent assay
T1 sequence (Q96GD4 whole entry): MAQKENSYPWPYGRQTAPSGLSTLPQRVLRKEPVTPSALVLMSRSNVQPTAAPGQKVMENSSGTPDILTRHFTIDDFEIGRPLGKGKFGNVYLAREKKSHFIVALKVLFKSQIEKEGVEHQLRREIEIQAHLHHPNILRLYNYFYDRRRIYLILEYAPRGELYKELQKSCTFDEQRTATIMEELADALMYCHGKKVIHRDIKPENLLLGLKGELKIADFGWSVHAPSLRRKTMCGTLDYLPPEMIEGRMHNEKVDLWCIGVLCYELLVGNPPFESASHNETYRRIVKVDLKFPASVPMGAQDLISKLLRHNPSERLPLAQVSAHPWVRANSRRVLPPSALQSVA

[6] = molecular target: T2, Aurora kinase A (Homo sapiens, UniProt O14965); test: Inhibition of Aurora kinase A (unknown origin) incubated for 30 mins by Kinase Glo luminescent assay
T2 sequence (O14965 whole entry): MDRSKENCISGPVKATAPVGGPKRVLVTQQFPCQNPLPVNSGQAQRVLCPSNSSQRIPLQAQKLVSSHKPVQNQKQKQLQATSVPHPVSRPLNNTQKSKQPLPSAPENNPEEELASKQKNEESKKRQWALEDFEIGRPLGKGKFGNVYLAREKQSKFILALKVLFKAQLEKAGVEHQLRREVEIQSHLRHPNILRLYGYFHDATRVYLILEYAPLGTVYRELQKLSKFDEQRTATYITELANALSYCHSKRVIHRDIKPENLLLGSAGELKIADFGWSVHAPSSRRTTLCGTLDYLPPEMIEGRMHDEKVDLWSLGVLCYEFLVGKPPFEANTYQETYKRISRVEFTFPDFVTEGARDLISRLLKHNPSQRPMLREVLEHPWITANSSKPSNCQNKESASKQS

[7] = molecular target: T1, Aurora kinase B; test: Inhibition of Aurora B in human B-NHL cells assessed as inhibition of histone H3 phosphorylation on Ser10 by immunoblotting analysis; type: cell-based
[8] = test system: HeLa; test: Induction of cell cycle arrest in human HeLa cells assessed as accumulation in G2/M phase at 10 uM after 24 hrs by propidium iodide staining-based flow cytometric analysis (reference value: 10.5%); type: functional
[9] = test system: HeLa; test: Induction of cell cycle arrest in human HeLa cells assessed as accumulation in G2/M phase at 5 uM after 24 hrs by propidium iodide staining-based flow cytometric analysis (reference value: 10.5%); type: functional
[10] = molecular target: T3, Aurora kinase A (Homo sapiens) (UniProt O14965); test: Inhibition of Aurora kinase A in human HeLa cells assessed as reduction in phosphorylation at Thr288 residue incubated for 24 hrs by western blot analysis; type: cell-based
T3 sequence (whole entry): T2 sequence (O14965 whole entry)
Procedure, shortened: (§2)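 HeLa cells treated 24 h at 0, 1, 5 or 10 µM. Lysates quantified by BCA; 20–30 µg protein run on 12% SDS-PAGE, transferred to PVDF. Blocked 2 h in 5% milk/TBST. Primary antibodies (1:500–1:1000) overnight at 4 °C against p-Aurora A Thr288, p-Aurora B Thr232, total Aurora A/B, cyclin B1 and cdc2. Secondary at 1:5000–1:10,000; β-actin loading control.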

[11] = test system: HeLa; test: Induction of cell cycle arrest in human HeLa cells assessed as decrease in cyclin B1 expression level at 1 to 10 uM incubated for 24 hrs by Western blot analysis; type: functional, cell-based; procedure, shortened: as §2
[12] = test system: HeLa; test: Induction of cell cycle arrest in human HeLa cells assessed as accumulation in G2/M phase after 24 hrs by propidium iodide staining-based flow cytometric analysis; type: functional
[13] = test system: HeLa; test: Induction of cell cycle arrest in human HeLa cells assessed as accumulation in G2/M phase at 1 uM after 24 hrs by propidium iodide staining-based flow cytometric analysis (reference value: 10.5%); type: functional
[14] = test system: HeLa; test: Induction of cell cycle arrest in human HeLa cells assessed as decrease in cdc2 expression level at 1 to 10 uM incubated for 24 hrs by Western blot analysis; type: functional, cell-based; procedure, shortened: as §2
[15] = molecular target: T1, Aurora kinase B; test: Inhibition of Aurora kinase B in human HeLa cells assessed as reduction in phosphorylation at Thr232 residue incubated for 24 hrs by western blot analysis; type: cell-based; procedure, shortened: as §2

| IC50 [1] [µM] | IC50 [2] [µM] | IC50 [3] [µM] | IC50 [4] [µM] | IC50 [5] [µM] | IC50 [6] [µM] | Structure (SMILES) | other results |
| --- | --- | --- | --- | --- | --- | --- | --- |
| 37.9 | > 100 | > 100 | 70.8 |  |  | Cc1noc(C)c1-c1cnc(N)c(Oc2ccc(C(=O)Nc3cc(Cl)ccn3)cc2)n1 |  |
| 32.1 | 6.88 | 17.5 | 47.8 |  |  | CCCNC(=O)c1ccc(Oc2nc(-c3c(C)noc3C)cnc2N)cc1 |  |
| 14.1 | 15.4 | 10.2 | 27.2 | 0.36 | 0.172 | Cc1noc(C)c1-c1cnc(N)c(Oc2ccc(C(=O)N3CCOCC3)cc2)n1 |  |
| 9.97 | 12.8 | 25.2 | 57.6 |  |  | Cc1noc(C)c1-c1cnc(N)c(Oc2ccc(C(=O)NC3CCCC3)cc2)n1 |  |
|  |  |  |  |  |  | O=C(Nc1c[nH]nc1-c1nc2ccc(CN3CCOCC3)cc2[nH]1)NC1CC1 [AT-9283] | IC50 [7]: 0.03 µM |
| 81.3 | > 100 | > 100 | 60.5 |  |  | Cc1noc(C)c1-c1cnc(N)c(Oc2ccc(C(=O)Nc3ccccc3Cl)cc2)n1 |  |
| 9.5 | 12.8 | 13.6 | 14.5 |  |  | Cc1cc(Nc2cc(N3CCN(C)CC3)nc(Sc3ccc(NC(=O)C4CC4)cc3)n2)n[nH]1 [TOZASERTIB] | Activity [8]: 36% |
| 17.8 | 43.2 | > 100 | 43.3 |  |  | Cc1noc(C)c1-c1cnc(N)c(Oc2ccc(C(=O)NC3CC3)cc2)n1 |  |
| 42.1 | 20.1 | 43.6 | > 100 |  |  | Cn1cc(-c2cnc(N)c(NCc3ccc(C(=O)Nc4ccc(Cl)cc4)cc3)n2)cn1 |  |
| 38.2 | 44.2 | 48.6 | 54.8 |  |  | Cn1cc(-c2cnc(N)c(Oc3ccc(C(=O)Nc4cccc(Cl)n4)cc3)n2)cn1 |  |
| 42.7 | > 100 | > 100 | > 100 |  |  | Cn1cc(-c2cnc(N)c(Sc3ccc(C(=O)Nc4ccc(Cl)cc4)cc3)n2)cn1 |  |
| 19.2 | 35.6 | 9.18 | 45.6 |  |  | Cc1noc(C)c1-c1cnc(N)c(Oc2ccc(C(=O)Nc3ccc(Cl)cn3)cc2)n1 |  |
| 3.44 | 11.9 | 3.08 | 35.8 | 0.175 | 0.19 | Cn1cc(-c2cnc(N)c(Oc3ccc(C(=O)Nc4ccc(Cl)cc4)cc3)n2)cn1 |  |
| 36.1 | 21.7 | 16.5 | 37.6 |  |  | Cn1cc(-c2cnc(N)c(Oc3ccc(C(=O)Nc4ncccc4Cl)cc3)n2)cn1 |  |
| 8.03 | 17.6 | 7.69 | 21.5 | 0.189 | 0.143 | Cc1noc(C)c1-c1cnc(N)c(Oc2ccc(C(=O)N3CCN(C)CC3)cc2)n1 |  |
| 4.46 | 21.2 | 24.5 | 21.7 | 0.272 | 0.658 | Cn1cc(-c2cnc(N)c(Oc3ccc(C(=O)Nc4cccc(Cl)c4)cc3)n2)cn1 |  |
| 38.4 | 45.2 | 49.2 | > 100 |  |  | Cc1noc(C)c1-c1cnc(N)c(Sc2ccc(C(=O)Nc3ccc(Cl)cc3)cc2)n1 |  |
| 26.1 | 5.42 | 21.6 | 40.4 | 0.32 | 0.23 | Cc1noc(C)c1-c1cnc(N)c(Oc2ccc(C(=O)NC3CCCCC3)cc2)n1 |  |
| 12.3 | 11.6 | 9.21 | 17.7 | 0.164 | 0.22 | Cn1cc(-c2cnc(N)c(Oc3ccc(C(=O)Nc4ccccc4)cc3)n2)cn1 |  |
| 2.23 | 14.4 | 1.92 | 15.5 | 0.26 | 0.458 | Cc1noc(C)c1-c1cnc(N)c(Oc2ccc(C(=O)Nc3ccc(Cl)cc3)cc2)n1 |  |
| 40.8 | > 100 | 26.6 | 47.9 |  |  | Cn1cc(-c2cnc(N)c(Oc3ccc(C(=O)Nc4cc(Cl)ccn4)cc3)n2)cn1 |  |
| 10.5 | 11.8 | 5.74 | 26.6 | 0.538 | 0.22 | Cc1noc(C)c1-c1cnc(N)c(Oc2ccc(C(=O)Nc3ccccc3)cc2)n1 |  |
| 25.5 | 35.7 | 39.3 | 64.1 |  |  | Cc1noc(C)c1-c1cnc(N)c(Oc2ccc(C(=O)Nc3cccc(Cl)n3)cc2)n1 |  |
| > 100 | > 100 | > 100 | > 100 |  |  | Cc1noc(C)c1-c1cnc(N)c(NCc2ccc(C(=O)Nc3ccc(Cl)cc3)cc2)n1 |  |
| 21.5 | 24.2 | 6.16 | 22.2 |  |  | Cn1cc(-c2cnc(N)c(Oc3ccc(C(=O)Nc4ccc(Cl)cn4)cc3)n2)cn1 |  |
| 73 | 66.9 | 41.4 | 44.8 |  |  | Cn1cc(-c2cnc(N)c(Oc3ccc(C(=O)Nc4ccccc4Cl)cc3)n2)cn1 |  |
| 1.34 | 7.3 | 1.64 | 11.5 | 0.152 | 0.09 | Cc1noc(C)c1-c1cnc(N)c(Oc2ccc(C(=O)Nc3cccc(Cl)c3)cc2)n1 | Activity [9]: 30.1%; inhibition [10]: Dose-dependent effect; Activity [11]: Active; Activity [12]: Dose-dependent effect; Activity [13]: 21%; Activity [14]: Active; Activity [8]: 34.9%; inhibition [15]: Dose-dependent effect |
| 31.9 | 27.2 | 14.8 | 45.6 |  |  | Cc1noc(C)c1-c1cnc(N)c(Oc2ccc(C(=O)Nc3ncccc3Cl)cc2)n1 |  |
